Assay results from ChEMBL document CHEMBL5653606 (J Pharmacol Exp Ther, 2011).
Calls of active or inactive are those of the source.

Key:
[1] = biological target: T1, Fatty-acid amide hydrolase 1 (Homo sapiens) (UniProt O00519); test: Inhibition of FAAH (unknown origin) assessed as kinact/Ki ratio in presence of glutamate dehydrogenase by 384-well format microplate reader assay
T1 sequence (whole entry): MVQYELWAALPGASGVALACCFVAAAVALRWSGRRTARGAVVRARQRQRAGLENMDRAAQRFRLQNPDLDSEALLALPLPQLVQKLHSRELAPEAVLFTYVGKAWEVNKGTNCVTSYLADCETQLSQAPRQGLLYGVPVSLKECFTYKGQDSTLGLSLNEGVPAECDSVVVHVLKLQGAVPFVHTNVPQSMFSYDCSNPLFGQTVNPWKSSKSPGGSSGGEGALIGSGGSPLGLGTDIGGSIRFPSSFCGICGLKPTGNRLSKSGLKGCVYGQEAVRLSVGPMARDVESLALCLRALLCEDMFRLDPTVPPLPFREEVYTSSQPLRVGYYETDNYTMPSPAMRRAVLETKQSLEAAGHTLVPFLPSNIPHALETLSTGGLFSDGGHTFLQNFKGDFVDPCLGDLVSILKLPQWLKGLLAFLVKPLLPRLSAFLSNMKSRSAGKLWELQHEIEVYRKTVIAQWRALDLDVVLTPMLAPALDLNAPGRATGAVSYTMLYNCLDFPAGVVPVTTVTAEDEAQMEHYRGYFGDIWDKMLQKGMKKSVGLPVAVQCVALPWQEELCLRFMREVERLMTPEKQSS

[2] = test system: Mus musculus; test: In vivo inhibition of rhodamine-azide tagged FAAH expressed in mouse brain at 10 mg/kg, ip administered for 2 hrs by CC-ABPP method based in-gel fluorescence scanning analysis; assay type: functional, organism-based
Outline: (§1)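 Alkyne analog given at 10 mg/kg i.p. to FAAH(+/+) or FAAH(−/−) mice. Animals killed at 2 h. Brain or liver proteomes click-reacted with rhodamine-azide tag, then analyzed by in-gel fluorescence scanning.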

[3] = test system: Mus musculus; test: In vivo inhibition of rhodamine-azide tagged FAAH expressed in mouse liver at 10 mg/kg, ip administered for 2 hrs by CC-ABPP method based in-gel fluorescence scanning analysis; assay type: functional, organism-based; outline: as §1
[4] = biological target: T2, Fatty-acid amide hydrolase 1 (Rattus norvegicus) (UniProt P97612); test: Inhibition of rat FAAH assessed as kinact/Ki ratio in presence of glutamate dehydrogenase by 384-well format microplate reader assay
T2 sequence (whole entry): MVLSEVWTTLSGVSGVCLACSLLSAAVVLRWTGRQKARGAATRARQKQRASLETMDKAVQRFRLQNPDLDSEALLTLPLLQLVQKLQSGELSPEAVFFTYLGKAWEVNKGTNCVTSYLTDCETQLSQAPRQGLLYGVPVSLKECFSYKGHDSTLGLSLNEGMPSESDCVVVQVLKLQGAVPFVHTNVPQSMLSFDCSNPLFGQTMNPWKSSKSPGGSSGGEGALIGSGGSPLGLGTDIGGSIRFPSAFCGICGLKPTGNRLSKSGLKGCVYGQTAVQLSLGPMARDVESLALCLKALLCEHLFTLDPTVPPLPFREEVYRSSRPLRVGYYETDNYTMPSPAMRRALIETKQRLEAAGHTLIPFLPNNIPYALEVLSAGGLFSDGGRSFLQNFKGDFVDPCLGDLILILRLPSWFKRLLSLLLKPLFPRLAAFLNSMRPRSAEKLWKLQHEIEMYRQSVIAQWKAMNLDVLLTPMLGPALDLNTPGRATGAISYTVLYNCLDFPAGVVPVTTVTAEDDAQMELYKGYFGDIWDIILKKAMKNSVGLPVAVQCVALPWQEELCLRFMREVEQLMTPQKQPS
Outline: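 Purified recombinant FAAH (>95% pure), human or rat. Glutamate dehydrogenase-coupled assay in 384-well format, 50 μl final volume. NAD⁺ formed from ammonia released by oleamide hydrolysis, followed at 340 nm.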

[5] = test system: Mus musculus; test: In vivo inhibition of rhodamine-azide tagged FAAH in FAAH knockout mouse liver at 10 mg/kg, ip administered for 2 hrs by CC-ABPP method based in-gel fluorescence scanning analysis; assay type: functional, organism-based; outline: as §1
[6] = test system: Mus musculus; test: Antinociceptive activity in C57BL6/J mouse assessed as increase in tail-immersion latency at 10 mg/kg, ip administered for 30 mins; assay type: functional, organism-based
Outline: (§2)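 Tetrad test in male C57BL6/J mice (7 weeks old; n = 8/group). Dosed i.p. at 10 ml/kg in 18:1:1 saline/Emulphor/ethanol, with a vehicle control group. Locomotive activity, thermal nociception (tail-immersion latency), catalepsy (60 s) and body temperature were assessed 30 min postdosing.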

[7] = test system: Mus musculus; test: Antinociceptive activity in C57BL6/J mouse assessed as increase in catalepsy at 10 mg/kg, ip administered for 30 mins; assay type: functional, organism-based; outline: as §2
[8] = test system: Mus musculus; test: Antinociceptive activity in C57BL6/J mouse assessed as reduction in locomotive activity at 10 mg/kg, ip administered for 30 mins; assay type: functional, organism-based; outline: as §2
[9] = test system: Mus musculus; test: Antinociceptive activity in C57BL6/J mouse assessed as increase in body temperature at 10 mg/kg, ip administered for 30 mins; assay type: functional, organism-based; outline: as §2
[10] = test system: Rattus norvegicus; test: Antihyperalgesic activity in CFA induced Sprague-Dawley rat assessed as partial reduction of mechanical allodynia at 3 mg/kg, ip by von frey test; assay type: functional, organism-based
Outline: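 CFA (150 μl, 1 mg/ml in mineral oil) injected into the plantar hind paw of male Sprague-Dawley rats (200–250 g). On day 5, the CB1 or CB2 antagonist was given at 3 mg/kg i.p. 10 min before testing, alongside a 3 mg/kg p.o. dose of the FAAH inhibitor. Mechanical paw withdrawal thresholds were measured with Von Frey hairs; n = 8 rats/group.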

[11] = biological target: T3, Fatty-acid amide hydrolase 1 (Mus musculus) (UniProt O08914); test: Inhibition of FAAH in mouse brain at 10 uM in presence of FP-rhodamine by competitive activity-based protein profiling method; assay type: tissue-based
T3 sequence (whole entry): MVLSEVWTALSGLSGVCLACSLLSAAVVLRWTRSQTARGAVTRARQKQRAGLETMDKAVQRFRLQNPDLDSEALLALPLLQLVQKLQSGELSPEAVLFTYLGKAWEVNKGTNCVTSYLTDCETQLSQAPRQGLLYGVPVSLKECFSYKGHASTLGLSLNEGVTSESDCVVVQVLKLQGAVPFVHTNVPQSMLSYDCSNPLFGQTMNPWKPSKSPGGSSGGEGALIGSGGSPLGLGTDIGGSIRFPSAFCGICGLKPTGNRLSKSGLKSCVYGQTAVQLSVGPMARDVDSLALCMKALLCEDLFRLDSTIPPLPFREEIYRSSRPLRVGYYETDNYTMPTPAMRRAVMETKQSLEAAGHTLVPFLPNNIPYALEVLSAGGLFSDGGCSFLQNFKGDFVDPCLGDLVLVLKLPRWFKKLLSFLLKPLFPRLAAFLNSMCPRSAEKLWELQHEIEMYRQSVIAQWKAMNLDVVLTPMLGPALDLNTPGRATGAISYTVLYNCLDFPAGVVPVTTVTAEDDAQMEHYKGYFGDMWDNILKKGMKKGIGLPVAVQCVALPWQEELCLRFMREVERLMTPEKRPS
Outline: (§3)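 Competitive ABPP on human and mouse brain, liver and heart proteomes (membrane and soluble fractions), exposed to compound at 10 or 100 μM or to DMSO. Serine hydrolases were then labeled with FP-rhodamine. Gels were read by fluorescence scanning, and loss of band labeling (FAAH or other hydrolases by kDa) was judged.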

[12] = biological target: T3, Fatty-acid amide hydrolase 1 (Mus musculus); test: Inhibition of FAAH in mouse brain at 100 uM in presence of FP-rhodamine by competitive activity-based protein profiling method; assay type: tissue-based; outline: as §3
[13] = biological target: T1, Fatty-acid amide hydrolase 1 (Homo sapiens); test: Inhibition of FAAH in human brain at 10 uM in presence of FP-rhodamine by competitive activity-based protein profiling method; assay type: tissue-based; outline: as §3
[14] = biological target: T1, Fatty-acid amide hydrolase 1 (Homo sapiens); test: Inhibition of human FAAH assessed as kinact/Ki ratio in presence of glutamate dehydrogenase by 384-well format microplate reader assay
Outline: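 Glutamate dehydrogenase-coupled assay in 384-well format, 50 μl final volume. NAD⁺ formed from ammonia released by oleamide hydrolysis, followed at 340 nm.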

[15] = biological target: T1, Fatty-acid amide hydrolase 1 (Homo sapiens); test: Inhibition of FAAH in human brain at 100 uM in presence of FP-rhodamine by competitive activity-based protein profiling method; assay type: tissue-based; outline: as §3
[16] = biological target: T2, Fatty-acid amide hydrolase 1 (Rattus norvegicus); conditions: Sprague-Dawley, dose 10.0 mg/kg, route po
[17] = biological target: T2, Fatty-acid amide hydrolase 1 (Rattus norvegicus); conditions: Sprague-Dawley, dose 10.0 mg/kg, route po; remark: listed apart in the source
[18] = biological target: T2, Fatty-acid amide hydrolase 1 (Rattus norvegicus); conditions: Sprague-Dawley, dose 10.0 mg/kg, route po; remark: listed apart in the source
[19] = biological target: T2, Fatty-acid amide hydrolase 1 (Rattus norvegicus); conditions: Sprague-Dawley, dose 10.0 mg/kg, route po; remark: listed apart in the source
[20] = biological target: T2, Fatty-acid amide hydrolase 1 (Rattus norvegicus); conditions: Sprague-Dawley, dose 10.0 mg/kg, route po; remark: listed apart in the source
[21] = biological target: T2, Fatty-acid amide hydrolase 1 (Rattus norvegicus); conditions: Sprague-Dawley, dose 10.0 mg/kg, route po; remark: listed apart in the source
[22] = biological target: T2, Fatty-acid amide hydrolase 1 (Rattus norvegicus); conditions: Sprague-Dawley, dose 10.0 mg/kg, route po; remark: listed apart in the source
[23] = test system: Rattus norvegicus; test: Antihyperalgesic activity in MIA induced Sprague-Dawley rat assessed as increased joint compression thresholds at 30 mg/kg, po administered twice daily for 3 consecutive days measured after 2 to 4 hrs; assay type: functional, organism-based; conditions: time 3.0 day
Outline: (§4)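 Male Sprague-Dawley rats (220–270 g), isoflurane-anesthetized, given 2 mg MIA in 0.9% saline (50 μl) intra-articular into the knee. From day 14, oral dosing at 10 ml/kg once daily for 3 days in 4% 2-hydroxypropyl-β-cyclodextrin/1% ethanol in 0.01 M HCl. Celecoxib 30 mg/kg in 0.5% methylcellulose twice daily. Joint compression threshold by digital Randall-Selitto at 2 and 4 h postdose on days 1 and 3; n = 10/group.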

[24] = test system: Rattus norvegicus; test: Antihyperalgesic activity in MIA induced Sprague-Dawley rat assessed as effect on pain behaviour in contralateral knee joint at 0.3 to 3 mg/kg, po administered once daily for 3 consecutive days; assay type: functional, organism-based; conditions: dose 0.3-3 mg/kg, time 3.0 day; outline: as §4

## C#CCCCOc1ccc(Oc2cccc(C=C3CCN(C(=O)Nc4cccnn4)CC3)c2)nc1
[1]
  Ratio: 11900 M⁻¹ s⁻¹
[2]
  inhibition: Active
[3]
  inhibition: Active

## O=C(Nc1ccccc1)N1CCC(Cc2cnc3ccccc3c2)CC1
[4]
  Ratio: 104 M⁻¹ s⁻¹

## C#CCCCCCCCCCNC(=O)Oc1cccc(-c2cccc(C(N)=O)c2)c1
[5]
  inhibition: Active
[2]
  inhibition: Active
[3]
  inhibition: Active

## Cc1c(C(=O)c2cccc3ccccc23)c2cccc3c2n1[C@H](CN1CCOCC1)CO3
[6]
  Activity: Toxic
[7]
  Activity: Toxic
[8]
  Activity: Toxic
[9]
  Activity: Toxic

## Cc1ccc(Cn2nc(C(=O)N[C@@H]3C(C)(C)[C@@H]4CC[C@@]3(C)C4)cc2-c2ccc(Cl)c(C)c2)cc1
[10]
  Activity: inactive

## NC(=O)c1cccc(-c2cccc(OC(=O)NC3CCCCC3)c2)c1
[11]
  inhibition: Active
[12]
  inhibition: Active
[13]
  inhibition: Active
[14]
  Ratio: 1590 M⁻¹ s⁻¹
[15]
  inhibition: Active

## COc1ccc2cc([C@H](C)C(=O)O)ccc2c1
[16]
  inhibition: inactive
[17]
  inhibition: inactive
[18]
  inhibition: inactive
[19]
  inhibition: inactive
[20]
  inhibition: inactive
[21]
  inhibition: inactive
[22]
  inhibition: inactive

## Cc1c(C(=O)NN2CCCCC2)nn(-c2ccc(Cl)cc2Cl)c1-c1ccc(Cl)cc1
[10]
  Activity: inactive

## Cc1ccc(-c2cc(C(F)(F)F)nn2-c2ccc(S(N)(=O)=O)cc2)cc1
[23]
  Activity: Active
[24]
  Activity: inactive
